According to ChEMBL document CHEMBL4152200, “Targeting the entrance channel of NNIBP: Discovery of diarylnicotinamide 1,4-disubstituted 1,2,3-triazoles as novel HIV-1 NNRTIs with high potency against wild-type and E138K mutant virus” (Eur J Med Chem, 2018):

Experiments:
[1] = test system: MT4; assay: Cytotoxicity against human MT4 cells assessed as decrease in cell viability after 5 days by MTT assay; format: cell-based; conditions: mt4, 120 h
Summary of the method: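 Mock-infected MT-4 cells, exponentially growing, seeded with compound in culture medium without virus; run in parallel with the antiviral assay. Viability read spectrophotometrically by MTT reduction five days later.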

[2] = test system: Human immunodeficiency virus 1; assay: Antiviral activity against wild-type HIV-1 3B infected in human MT4 cells assessed as inhibition of viral replication after 5 days by MTT assay; format: functional, organism-based; conditions: Human immunodeficiency virus 1, 3B, MT4, 120 h
[3] = test system: Human immunodeficiency virus 1; assay: Antiviral activity against HIV-1 RES056 harboring reverse transcriptase K103N/Y181C double mutant infected in human MT4 cells assessed as inhibition of viral replication after 5 days by MTT assay; format: functional, organism-based; conditions: Human immunodeficiency virus 1, RES056, MT4, 120 h
[4] = Selectivity index, ratio of CC50 for human MT4 cells to EC50 for wild-type HIV1 3B; format: toxicity; conditions: read-out: Ratio CC50/EC50
Summary of the method: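 Wild-type HIV-1 IIIB at 100–300 CCID50 added to MT-4 cells with compound, with mock-infected wells in parallel. MTT viability was read at day 5. […] SI = CC50/EC50.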

[5] = Selectivity index, ratio of CC50 for human MT4 cells to EC50 for HIV-1 RES056 harboring reverse transcriptase K103N/Y181C double mutant infected in human MT4 cells; format: toxicity, cell-based; conditions: read-out: Ratio CC50/EC50
Summary of the method: (§1)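 SI is CC₅₀ divided by EC₅₀, both by MTT after 5 days in MT-4 cells. CC₅₀ comes from mock-infected cultures run in parallel and is the concentration reducing their viability by 50%. EC₅₀ comes from cultures infected with the given mutant strain at 100–300 CCID₅₀.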

[6] = test system: Human immunodeficiency virus 1; assay: Antiviral activity against HIV1 harboring reverse transcriptase E138K mutant infected in human MT4 cells assessed as inhibition of viral replication after 5 days by MTT assay; format: functional, organism-based; conditions: Human immunodeficiency virus 1, MT4, 120 h
[7] = Selectivity index, ratio of CC50 for human MT4 cells to EC50 for HIV1 harboring reverse transcriptase Y181C mutant; format: toxicity; conditions: read-out: Ratio CC50/EC50; summary of the method: as §1
[8] = Selectivity index, ratio of CC50 for human MT4 cells to EC50 for HIV1 harboring reverse transcriptase Y188L mutant; format: toxicity; conditions: read-out: Ratio CC50/EC50; summary of the method: as §1
[9] = Selectivity index, ratio of CC50 for human MT4 cells to EC50 for HIV1 harboring reverse transcriptase L100I mutant; format: toxicity; conditions: read-out: Ratio CC50/EC50; summary of the method: as §1
[10] = test system: Human immunodeficiency virus 1; assay: Resistance factor, ratio of EC50 for HIV1 harboring reverse transcriptase K103N mutant to EC50 for wild-type HIV-1 3B; format: functional
Summary of the method: (§2)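 Resistance fold is EC₅₀ against the mutant strain divided by EC₅₀ against WT IIIB. Both EC₅₀ values come from the 5-day MTT protection assay in MT-4 cells infected with 100–300 CCID₅₀ of virus.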

[11] = Selectivity index, ratio of CC50 for human MT4 cells to EC50 for HIV1 harboring reverse transcriptase F227L/V106A mutant; format: toxicity; conditions: read-out: Ratio CC50/EC50; summary of the method: as §1
[12] = test system: Human immunodeficiency virus 1; assay: Antiviral activity against HIV1 harboring reverse transcriptase Y181C mutant infected in human MT4 cells assessed as inhibition of viral replication after 5 days by MTT assay; format: functional, organism-based; conditions: Human immunodeficiency virus 1, MT4, 120 h
[13] = test system: Human immunodeficiency virus 1; assay: Resistance factor, ratio of EC50 for HIV1 harboring reverse transcriptase E138K mutant to EC50 for wild-type HIV-1 3B; format: functional; summary of the method: as §2
[14] = test system: Human immunodeficiency virus 1; assay: Resistance factor, ratio of EC50 for HIV1 harboring reverse transcriptase F227L/V106A mutant to EC50 for wild-type HIV-1 3B; format: functional; summary of the method: as §2
[15] = test system: Human immunodeficiency virus 1; assay: Antiviral activity against HIV1 harboring reverse transcriptase Y188L mutant infected in human MT4 cells assessed as inhibition of viral replication after 5 days by MTT assay; format: functional, organism-based; conditions: Human immunodeficiency virus 1, MT4, 120 h
Summary of the method: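 MT-4 cells in exponential growth, resuspended into wells holding HIV-1 stock (IIIB, RES056 K103N/Y181C, F227L/V106A, L100I, K103N, E138K, Y181C or Y188L) at 100–300 CCID₅₀, or into mock-infected wells. Viability read by MTT reduction to formazan, measured spectrophotometrically 5 days post-infection. EC₅₀ is the concentration giving 50% protection against virus-induced cytotoxicity.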

[16] = Selectivity index, ratio of CC50 for human MT4 cells to EC50 for HIV1 harboring reverse transcriptase E138K mutant; format: toxicity; conditions: read-out: Ratio CC50/EC50; summary of the method: as §1
[17] = test system: Human immunodeficiency virus 1; assay: Antiviral activity against HIV1 harboring reverse transcriptase K103N mutant infected in human MT4 cells assessed as inhibition of viral replication after 5 days by MTT assay; format: functional, organism-based; conditions: Human immunodeficiency virus 1, MT4, 120 h
[18] = test system: Human immunodeficiency virus 1; assay: Antiviral activity against HIV1 harboring reverse transcriptase L100I mutant infected in human MT4 cells assessed as inhibition of viral replication after 5 days by MTT assay; format: functional, organism-based; conditions: Human immunodeficiency virus 1, MT4, 120 h
[19] = Selectivity index, ratio of CC50 for human MT4 cells to EC50 for HIV1 harboring reverse transcriptase K103N mutant; format: toxicity; conditions: read-out: Ratio CC50/EC50; summary of the method: as §1
[20] = test system: Human immunodeficiency virus 1; assay: Antiviral activity against HIV1 harboring reverse transcriptase F227L/V106A double mutant infected in human MT4 cells assessed as inhibition of viral replication after 5 days by MTT assay; format: functional, organism-based; conditions: Human immunodeficiency virus 1, MT4, 120 h
[21] = test system: Human immunodeficiency virus 1; assay: Resistance factor, ratio of EC50 for HIV1 harboring reverse transcriptase L100I mutant to EC50 for wild-type HIV-1 3B; format: functional; summary of the method: as §2
[22] = test system: Human immunodeficiency virus 1; assay: Resistance factor, ratio of EC50 for HIV1 harboring reverse transcriptase Y181C mutant to EC50 for wild-type HIV-1 3B; format: functional; summary of the method: as §2
[23] = test system: Human immunodeficiency virus 1; assay: Resistance factor, ratio of EC50 for HIV1 harboring reverse transcriptase Y188L mutant to EC50 for wild-type HIV-1 3B; format: functional; summary of the method: as §2

For `Cc1cc(C)c(Oc2cc(Nc3ccc(C#N)cc3)ncc2C(=O)NCc2cn(Cc3ccccc3C#N)nn2)c(C)c1`, the CC50 [1] was over 220 µM, the EC50 [2] was 39 nM and the EC50 [3] was over 220 µM.

`Cc1cccc(Cn2cc(CNC(=O)c3cnc(Nc4ccc(C#N)cc4)cc3Oc3c(C)cc(C)cc3C)nn2)c1` gave a CC50 [1] of 114 µM, an EC50 [2] of 106 nM and a selectivity ratio [4] of 1070. The selectivity ratio [5] was under 1 and the EC50 [3] was over 114 µM.

For `Cc1cc(C)c(Oc2cc(Nc3ccc(C#N)cc3)ncc2C(=O)NCc2cn(CCCO)nn2)c(C)c1`, the EC50 [6] was 39 nM, the selectivity ratio [7] was 109 and the CC50 [1] was 25.2 µM. The selectivity ratio [8] was 8, the selectivity ratio [9] was 13 and the “Ratio EC50” value [10] was 11.1. For the same compound, the selectivity ratio [11] was 32, the EC50 [2] was 37 nM and the EC50 [12] was 230 nM. For the same compound, the “Ratio EC50” value [13] was 1.1, the selectivity ratio [4] was 678 and the “Ratio EC50” value [14] was 21.1. The EC50 [15] was 3170 nM, the selectivity ratio [16] was 651 and the EC50 [17] was 410 nM. The EC50 [18] was 1950 nM, the selectivity ratio [5] was 5 and the selectivity ratio [19] was 62. For the same compound, the EC50 [20] was 780 nM, the “Ratio EC50” value [21] was 52.7 and the EC50 [3] was 5.23 µM. The “Ratio EC50” value [22] was 6.2 and the “Ratio EC50” value [23] was 85.7.

Compound `Cc1cc(C)c(Oc2cc(Nc3ccc(C#N)cc3)ncc2C(=O)NCc2cn(Cc3cccc(C#N)c3)nn2)c(C)c1` has a CC50 [1] of at least 130 µM, an EC50 [2] of 25 nM and an EC50 [3] of over 130 µM.

Work on `Cc1cc(C)c(Oc2cc(Nc3ccc(C#N)cc3)ncc2C(=O)NCc2cn(Cc3ccccc3C)nn2)c(C)c1` yielded a CC50 [1] of at least 164 µM, an EC50 [2] of 77 nM and an EC50 [3] of over 164 µM.

In the case of `CCOC(=O)CCn1cc(CNC(=O)c2cnc(Nc3ccc(C#N)cc3)cc2Oc2c(C)cc(C)cc2C)nn1`, the CC50 [1] is reported as 21.5 µM, the EC50 [2] is reported as 847 nM and the selectivity ratio [4] is reported as 25. It also gave a selectivity ratio [5] of under 1 and an EC50 [3] of over 21.5 µM.

`Cc1cc(C)c(Oc2cc(Nc3ccc(C#N)cc3)ncc2C(=O)NCc2cn(Cc3cccc(Cl)c3)nn2)c(C)c1` gave a CC50 [1] of 187 µM, an EC50 [2] of 104 nM and a selectivity ratio [4] of 1800. The selectivity ratio [5] was under 1 and the EC50 [3] was over 187 µM.

`Cc1ccc(Cn2cc(CNC(=O)c3cnc(Nc4ccc(C#N)cc4)cc3Oc3c(C)cc(C)cc3C)nn2)cc1` showed a CC50 [1] of 165 µM, an EC50 [2] of 167 nM and a selectivity ratio [4] of 990. The selectivity ratio [5] was under 1 and the EC50 [3] was over 165 µM.

Compound `Cc1cc(C)c(Oc2cc(Nc3ccc(C#N)cc3)ncc2C(=O)NCc2cn(Cc3ccc([N+](=O)[O-])cc3)nn2)c(C)c1` has a CC50 [1] of at least 140 µM, an EC50 [2] of 40 nM and an EC50 [3] of over 140 µM.

Compound `COC(=O)Cn1cc(CNC(=O)c2cnc(Nc3ccc(C#N)cc3)cc2Oc2c(C)cc(C)cc2C)nn1` has a CC50 [1] of 13.8 µM, an EC50 [2] of 1770 nM and a selectivity ratio [4] of 8. The selectivity ratio [5] was under 1 and the EC50 [3] was over 13.8 µM.

`Cc1cc(C)c(Oc2cc(Nc3ccc(C#N)cc3)ncc2C(=O)NCc2cn(Cc3ccccc3[N+](=O)[O-])nn2)c(C)c1` gave a CC50 [1] of over 212 µM, an EC50 [2] of 57 nM and an EC50 [3] of over 212 µM.

With `Cc1cc(C)c(Oc2cc(Nc3ccc(C#N)cc3)ncc2C(=O)NCc2cn(CCC#N)nn2)c(C)c1` the EC50 [6] was 15 nM, the selectivity ratio [7] was 450 and the CC50 [1] was 40.1 µM. The selectivity ratio [8] was 18, the selectivity ratio [9] was 38 and the “Ratio EC50” value [10] was 12.5. The selectivity ratio [11] was 121, the EC50 [2] was 20 nM and the EC50 [12] was 89 nM. The “Ratio EC50” value [13] was 0.8, the “Ratio EC50” value [14] was 16.5 and the EC50 [15] was 2240 nM. For the same compound, the selectivity ratio [16] was 2630, the EC50 [17] was 250 nM and the EC50 [18] was 1060 nM. The selectivity ratio [19] was 158, the EC50 [20] was 330 nM and the “Ratio EC50” value [21] was 53. The EC50 [3] was 2.31 µM, the “Ratio EC50” value [22] was 4.5 and the “Ratio EC50” value [23] was 112.
